Source: paper PMC4497517 (Proteins, 2009)
“Also recorded” adds a separate entry of the source. Where a SMILES comes first, the peptide text is derived from it.

Legend:
[1] = molecular target: T1, cdk2/cyclin E complex (Homo sapiens, UniProt P24941); test: Phosphorylation of RNAPII CTD; type: biochemical
In short: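 C81 cell lysate was fractionated on Superose 6 size exclusion, and cdk2 fractions 28–32 were pooled with test peptide (0.01, 0.1, 1, 10 μM). Cyclin E was immunoprecipitated overnight at 4°C (1 μg antibody, ~100 ng active cdk2/cyclin E), captured on protein A/G beads and washed. Kinase reaction: 20 μl, 1 hr, 37°C, GST-CTD substrate, (γ-32P) ATP. Products run on 4–20% Tris-glycine gel, dried, 32P bands counted by phosphorimager.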

[2] = molecular target: T1, cdk2/cyclin E complex; settings: cited from earlier work
[3] = system: cdk2 K178A; settings: cited from earlier work
[4] = system: cdk2 Y180A; settings: cited from earlier work
[5] = system: cdk2 R126A; settings: alanine mutation experiment; cited from earlier work
[6] = system: cdk2; settings: cited from earlier work
[7] = system: RNA polymerase II (RNAPII) serine 5; settings: by disrupting cdk2/cyclin E complex formation; cited from earlier work

IC50 [1]	Molecule	Disruption of cdk2/cyclin E complex [2]	Binding affinity to mutant [3]	Binding affinity to mutant [4]	Effect of R126A mutation on peptide binding [5]	Interaction with cdk2 [6]	Inhibition of phosphorylation of serine 5 of RNAPII [7]
4.26 µM	CC(C)C[C@H](NC(=O)[C@H](C)NC(=O)[C@H](C)NC(=O)[C@@H](N)CC(C)C)C(=O)N[C@@H](CO)C(=O)O [LAALS] (H-LAALS-OH)	–	–	–	–	–	–
–	TAALS	disrupts the cdk2/cyclin E complex; also recorded: succeeded in partially breaking the cdk2/cyclin E complex	dramatic reduction in their binding affinity	dramatic reduction in their binding affinity	does not participate significantly in the peptide binding; also recorded: does not affect the binding of peptide TAALS	interacts directly with cdk2	inhibits the phosphorylation of serine 5 of RNA polymerase II (RNAPII)
